Drawing on ChEMBL document CHEMBL1123828, “Carbostyril derivatives having potent beta-adrenergic agonist properties” (J Med Chem, 1987), this text covers EC50, IC50 and IA for five molecules.

Structures are written as SMILES.

In general, EC50 refers to the concentration that produces a half-maximal response. High values mean a less potent agent, low ones a more potent agent. Usually IC50 stands for the concentration needed to halve the response being measured. A lower IC50 goes with inhibition by little substance.

The species entered for assay [1] is Rattus norvegicus. In words: The compound was evaluated for its ability to stimulate adenylate cyclase activity. The class given is functional. An outline of the steps: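 Rat reticulocyte membranes (0.01–0.05 mg protein) incubated 10 min at 32 °C in 50 mM Tris-HCl pH 7.4 with 1.6 mM ATP, 5 mM MgCl2, 1 mM EGTA, 10 mM theophylline, 0.01% BSA, creatine phosphokinase/phosphocreatine, 0.5 mM GTP and varying ligand concentrations. Stopped by boiling with EDTA buffer; cAMP measured by competitive protein binding. Basal and GTP activity subtracted; EC50 from dose-effect analysis.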

For assay [2], the target named is Adrenergic receptor beta (Rattus norvegicus, UniProt P18090+P10608+P26255). The experiment in a line: The compound was evaluated for the inhibition of [125I]cyanopindolol binding to beta adrenergic receptor in rat reticulocyte membrane. The class given is cell membranes.
The species named for assay [3] is Rattus norvegicus. The experiment in a line: The compound was evaluated for the intrinsic activity compared to (-)-isoproterenol. The class given is functional.

With `CC(C)(Cc1ccccc1)NCC(O)c1ccc(O)c2nc(O)ccc12` (centres undefined), in assay [1], the EC50 came out at 6.9 nM. The same molecule displayed a concentration for half-maximal inhibition (IC50) in assay [2] of 3.1 nM. In assay [3], this molecule returned an IA of 1.

Turning to `CC(C)(Cc1ccc(I)cc1)NCC(O)c1ccc(O)c2nc(O)ccc12` (centres undefined), the EC50 in assay [1] came to 5.6 nM. The molecule further yielded an IC50 in assay [2] of 7.6 nM. Further, the IA in assay [3] was 1.3.

As to `CC(C)(Cc1ccc(N)cc1)NCC(O)c1ccc(O)c2nc(O)ccc12` (centres undefined), the EC50 in assay [1] was found to be 14.2 nM. Also, the IC50 in assay [2] was determined as 22 nM. This molecule also registered an IA in assay [3] of 1.

Regarding `CC(C)(Cc1ccc(NC(=O)CBr)cc1)NCC(O)c1ccc(O)c2nc(O)ccc12` (centres undefined), in assay [1], the EC50 was 8.5 nM. The molecule further yielded an IC50 in assay [2] of 5.3 nM. The molecule also returned an IA in assay [3] of 1.2.

`CC(C)NCC(O)c1ccc(O)c(O)c1` (single isomer, unassigned; (-)) [ISOPROTERENOL]: the concentration giving a half-maximal response (EC50) in assay [1] was 226 nM. Also, in assay [3], the IA is given as 1.
